Assay outcomes from PubChem BioAssay.
DNMT1 block – human DNMT1 methyltransferase inhibitors, primary screen, biochemical, molecular beacon, fluorescence, HinP1I cleavage, uHTS; inhibition (reported as % activation of signal), % at 10 µM; hit rate 0.83% among 360,000; AID 588458, 2011; DNA (cytosine-5)-methyltransferase 1 (Homo sapiens), P26358; in the data active = inhibition above about 50%
Target sequence (P26358 504-1616 limits assumed): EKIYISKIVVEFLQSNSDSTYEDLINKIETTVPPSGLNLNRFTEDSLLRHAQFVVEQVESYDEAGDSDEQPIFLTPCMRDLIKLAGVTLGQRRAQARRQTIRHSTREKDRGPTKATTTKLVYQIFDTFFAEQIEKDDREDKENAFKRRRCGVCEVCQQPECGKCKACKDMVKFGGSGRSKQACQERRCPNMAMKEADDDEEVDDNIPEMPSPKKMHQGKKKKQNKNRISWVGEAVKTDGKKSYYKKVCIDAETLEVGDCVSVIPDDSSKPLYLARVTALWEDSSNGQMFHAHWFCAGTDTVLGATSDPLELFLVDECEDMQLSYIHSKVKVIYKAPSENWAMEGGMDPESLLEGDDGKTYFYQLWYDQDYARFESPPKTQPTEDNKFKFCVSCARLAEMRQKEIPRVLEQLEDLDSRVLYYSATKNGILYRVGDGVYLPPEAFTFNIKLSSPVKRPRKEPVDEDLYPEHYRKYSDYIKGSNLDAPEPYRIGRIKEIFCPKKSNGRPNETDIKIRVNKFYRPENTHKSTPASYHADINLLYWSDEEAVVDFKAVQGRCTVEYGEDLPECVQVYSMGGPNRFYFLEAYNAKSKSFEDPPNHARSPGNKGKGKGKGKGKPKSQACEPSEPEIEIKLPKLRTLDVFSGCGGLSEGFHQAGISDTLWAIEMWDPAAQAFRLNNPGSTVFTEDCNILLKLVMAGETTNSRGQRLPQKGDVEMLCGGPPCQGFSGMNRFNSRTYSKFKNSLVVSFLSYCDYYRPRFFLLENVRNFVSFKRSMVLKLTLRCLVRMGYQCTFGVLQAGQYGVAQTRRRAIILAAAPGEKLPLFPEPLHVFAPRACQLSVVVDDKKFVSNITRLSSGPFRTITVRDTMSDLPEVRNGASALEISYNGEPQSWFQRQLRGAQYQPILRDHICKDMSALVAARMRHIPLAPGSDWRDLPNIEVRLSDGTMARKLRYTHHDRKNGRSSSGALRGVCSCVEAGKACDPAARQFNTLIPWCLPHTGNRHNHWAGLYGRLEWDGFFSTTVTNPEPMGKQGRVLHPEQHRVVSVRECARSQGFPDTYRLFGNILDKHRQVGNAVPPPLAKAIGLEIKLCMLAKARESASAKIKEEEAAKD
NadD block – inhibitors of S. aureus NadD, primary screen, biochemical, colorimetric, uHTS. inhibition, % at 20 µM. AID 602399, 2012. Nicotinate-nucleotide adenylyltransferase NadD (Staphylococcus aureus N315). purified NadD enzyme, colorimetric absorbance read-out. hit rate 0.78% among 360,000; in the data active = inhibition above about 26%
LMPTP block – LMPTP phosphatase inhibitors, primary screen, biochemical, fluorescence intensity, uHTS; Low molecular weight phosphotyrosine protein phosphatase (Homo sapiens), P24666; recombinant LMPTP-A, OMFP fluorogenic substrate; inhibition, % at 20 µM; hit rate 0.22% among 360,000; AID 651560, 2012;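 active = compounds that cut the enzyme signal by at least half of the control window in the single-dose screen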;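 note: plate controls were DMSO wells with enzyme plus substrate for no effect and substrate without enzyme for full effect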
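Assay system: LMPTP-A, protein tyrosine phosphatase of low molecular weight / Medium: pH 6.0 Bis-Tris buffer with DTT and Triton X-100 / Schedule: 50 min enzyme reaction at room temperature, protected from light / Measured by: endpoint fluorescence intensity from OMFP dephosphorylation / Read-out basis: % inhibition relative to no-enzyme and uninhibited control wells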
Scp-1 inhibitor – Scp-1 phosphatase inhibitors, primary screen, biochemical, colorimetric, uHTS. Recombinant Scp1, phosphopeptide, malachite green phosphate absorbance. inhibition, % at 20 µM. hit rate 0.88% among 340,000;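 active = inhibition above about 50% at 20 µM, limit read from the data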;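 note: plate controls were DMSO wells with enzyme for no effect and wells lacking enzyme for full effect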
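Test system: SCP-1 phosphatase catalytic domain, residues 76-261; measured by: colorimetric phosphate reagent with accelerator and stabiliser, absorbance at 630 nm; timing: enzyme reaction 45 min at room temperature, colour 5 min, stabilisation 30 min; also added: Phosphorylated 17-residue peptide substrate; compound dosing: one concentration, 20 µM, with 1.0% DMSO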
STEP block – STEP phosphatase inhibitors, primary screen, biochemical, fluorescence intensity, uHTS; AID 588621, 2011; recombinant STEP, OMFP fluorogenic substrate; hit rate 0.25% among 360,000; Tyrosine-protein phosphatase non-receptor type 5 (Homo sapiens), P54829; inhibition, % at 20 µM;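 active = inhibition at 20 µM, scaled per plate between control wells, above about 37%, limit read from the data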;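 note: 0% = DMSO with enzyme and substrate and 100% = substrate only without enzyme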
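System: isolated STEP enzyme; schedule: 20 min enzyme reaction at room temperature, protected from light; medium: Bis-Tris buffer pH 6.0, 2.5 mM DTT, 0.005% Tween 20; signal: fluorescence, 480/540 nm; dosing: single compound dose of 20 µM, 1% DMSO final; also added: OMFP substrate, 25 µM final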
SUMO1 PPI mod – modulators of SUMO1 protein-protein interactions, primary screen, biochemical, uHTS | Small ubiquitin-related modifier 1 (Homo sapiens), P63165 | SUMO1 binding to a labelled peptide, TR-FRET, 1 h | inhibition, % at 20 µM | hit rate 0.33% among 360,000 | AID 602429, 2012; in the data active = inhibition above about 37%
Beacon interf DR – spectral interference with molecular beacon fluorescence, dose response, artefact control for DNMT1 inhibitor project, biochemical, fluorescent molecular beacon. spectral interference counter-screen. shares compounds with DNMT1 block. IC50, µM. AID 602382, 2012. 200 tested, under 10 active; call rule not given here
DNMT1 confirm – DNMT1 methyltransferase inhibitor retest, confirmation, biochemical, molecular beacon, fluorescence, single concentration | DNMT1 molecular beacon HinP1I cleavage | inhibition, % at 10 µM | hit rate 8% among 2,300 | shares compounds with DNMT1 block;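 active = average inhibition of at least 30% in the single-concentration confirmation test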
DNMT1 interf – counter-screen for DNMT1 inhibitors: spectral interference; shares compounds with DNMT1 block; activation (fluorescence interference), % at 10 µM; hit rate 1% among 2,300; DNMT1 molecular beacon spectral interference counterscreen, fluorescence 485/520;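 active = activation of at least 30% at 10 µM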;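 note: DNMT1 catalytic domain with a HinP1I cleavage step and a FAM/dabcyl DNA beacon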
* = called active by the depositor; x = not tested or not shown. The list is not random: actives were taken first. Their share in the collection is about 2.4%.

SMILES	DNMT1 block	NadD block	LMPTP block	Scp-1 inhibitor	STEP block	SUMO1 PPI mod	DNMT1 confirm	DNMT1 interf	others
CC1=CC(C)(C)N(C(=O)c2ccccc2)c2ccccc21	-3	-7	0	-14	3	-6	x	x
O=C(/C=C/c1ccco1)N1CCN(c2ncccn2)CC1	13	0	0	0	-1	-1	x	x
Cc1ccccc1C(=O)c1ccc2c(c1)n(C)c(=O)n2C	-2	1	0	-2	24	1	x	x
C=CCc1cccc2cc(C(=O)Nc3ccc(F)cc3)c(=O)oc12	9	3	0	-8	1	1	x	x
CCOC(=O)C(C(=O)OCC)C(=O)c1cccc2ccc3ccccc3c12	-3	-2	0	x	1	-4	x	x
C=CCNC(=O)c1onc(CSc2cc(C)ccc2C)c1C(=O)O	-1	0	-1	-7	1	5	x	x
COCCCn1c(=NC(=O)c2ccccc2)c(C#N)cc2c(=O)n3cccc(C)c3nc21	38	7	3	-3	2	-9	x	x
CCN(CC)CCOc1ccc2c(c1)C(=NO)c1cc(OCCN(CC)CC)ccc1-2	61*	-8	5	13	0	-27	34*	-3	Beacon interf DR=>99
Cc1cccc2c(N=NC(=O)c3ccc(NS(=O)(=O)c4cccs4)cc3)c(O)[nH]c12	87*	61*	2	5	-4	-5	19	-4
CCC(C)(NC(=O)c1ccc2c(c1)OCO2)C(=O)NC1CCCCC1 (stereo unspecified)	3	0	-2	1	12	0	x	x
COC(=O)c1ccccc1NC(=O)c1cc[n+]([O-])cc1	-1	-4	-1	0	2	-6	x	x
CCOc1cc(C(c2c(C)[nH][nH]c2=O)c2c(C)[nH][nH]c2=O)ccc1OCc1ccc([N+](=O)[O-])cc1	-26	25	2	-5	-2	-13	x	x
Cc1cc(C(=O)OCC(=O)NC2CCCCC2C)c2ccccc2n1 (stereo unspecified)	5	3	-1	4	2	-9	x	x
CCC1CCc2sc(C(=O)NNC(=O)c3ccncc3)cc2C1 (stereo unspecified)	88*	-1	0	-4	-1	4	5	6
COc1ccc(/C=C2/C(=O)N(Cc3ccccc3)N=C2C)cc1	10	3	0	-4	0	10	x	x
CCCCCOC(=O)Cn1c(=O)oc2ccc(C)cc21	73*	-6	-1	-6	-2	-2	1	8
O=C1c2cccc3c(O)ccc(c23)C(=O)N1Cc1ccco1	95*	-7	-3	12	-72	-104	133*	116*
COc1ccc(NC(=O)COc2ccc3c(C)cc(=O)oc3c2)cc1S(=O)(=O)N1CCCCC1	63*	14	2	8	3	6	-1	-9
Cc1ccc(CNC(=O)c2nnn(CC(=O)Nc3cc(C)cc(C)c3)c2N)cc1	56*	3	14	-1	-2	3	-2	0
COc1cccc(C(C(=O)NCc2ccccc2)N(C(=O)c2csnn2)C2CC2)c1 (stereo unspecified)	-2	0	0	-5	2	6	x	x
COc1ccc(N2c3ccccc3CN(Cc3ccccc3)CC2Cc2cc(OC)c(OC)c(OC)c2)cc1 (stereo unspecified)	-5	9	3	x	3	-3	x	x
O=C(Nc1ccc2oc(-c3ccccc3F)nc2c1)c1cncc(Br)c1	62*	9	32	47	14	0	2	2
Cc1cccc(C(=O)NCC(=O)OCc2cc(=O)n3ccsc3n2)c1	0	-3	-1	-2	0	-1	x	x
CC(Nc1nc(-c2ccc(F)cc2)cs1)c1nc2cc(C(F)(F)F)ccc2n1CCOCCO (stereo unspecified)	-21	1	2	-2	0	1	x	x
Cc1ccc(S(=O)(=O)CCC(=O)Nc2cccc(C)c2)cc1	-2	-4	-3	-4	-3	1	x	x
SMILES	DNMT1 block	NadD block	LMPTP block	Scp-1 inhibitor	STEP block	SUMO1 PPI mod	DNMT1 confirm	DNMT1 interf	others
CCCN(CC1CC1)c1nc(N)c2c(N)nc(OC)cc2c1C#N	52*	0	13	-4	3	35	10	7
Cc1ccc(CCNC(=O)c2cc(C)nn2-c2ccccc2)cc1	61*	0	0	-7	-1	-1	2	1
COC(=O)CC1OCC=C2CN3CCC45C6=CC(=O)C(=O)C([N+](=O)[O-])=C6NC4C1C2CC35 (stereo unspecified)	85*	11	13	x	10	32	53*	-10	Beacon interf DR=>99
CCOc1cc(/C=C(\C#N)C(=O)Nc2cccc(C(=O)O)c2)ccc1OCc1ccc(Br)cc1	89*	10	-2	34	96*	82*	104*	-1	Beacon interf DR=>99
Cc1ccc(OCC(=O)Nc2ccc(-c3nc4ncccc4o3)cc2)c(C)c1	55*	-5	12	5	-2	4	4	4
CC(C)(C)CC(=O)Nc1cccc2c1CCCC2	61*	-6	-1	-9	0	2	32*	3	Beacon interf DR=>99
Nc1c(C(=O)NCc2ccccc2)c2nc3ccccc3nc2n1-c1ccc2c(c1)OCO2	56*	26	1	-5	-4	14	1	2
